In the M2OR odorant receptor database:
Positions count from the first letter of the chain named.

Experiments:
Conditions in all cases: stereoisomer not certain
OR10R2 (Homo sapiens) = target: T1, OR10R2 (Homo sapiens) (UniProt Q8NGX6)
T1 sequence (whole entry): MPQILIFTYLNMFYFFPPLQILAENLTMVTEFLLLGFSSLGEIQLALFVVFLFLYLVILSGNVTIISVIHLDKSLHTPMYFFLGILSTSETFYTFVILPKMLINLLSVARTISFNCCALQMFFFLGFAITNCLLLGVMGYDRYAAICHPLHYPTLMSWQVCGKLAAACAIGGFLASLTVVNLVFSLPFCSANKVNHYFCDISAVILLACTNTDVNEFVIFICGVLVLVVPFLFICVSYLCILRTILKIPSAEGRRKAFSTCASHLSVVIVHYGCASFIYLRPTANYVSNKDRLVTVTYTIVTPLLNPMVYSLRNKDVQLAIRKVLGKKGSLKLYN
In short: (§1)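 Whether a receptor–molecule pair is responsive (active) rests on the original authors' judgment that its measured signal was statistically different from baseline. Pairs without that judgment are non-responsive (inactive). Sources used varied assay methods, commonly transient luciferase assays in mammalian cell lines.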

OR10S1 (Homo sapiens) = target: T2, OR10S1 (Homo sapiens) (UniProt Q8NGN2)
T2 sequence (whole entry): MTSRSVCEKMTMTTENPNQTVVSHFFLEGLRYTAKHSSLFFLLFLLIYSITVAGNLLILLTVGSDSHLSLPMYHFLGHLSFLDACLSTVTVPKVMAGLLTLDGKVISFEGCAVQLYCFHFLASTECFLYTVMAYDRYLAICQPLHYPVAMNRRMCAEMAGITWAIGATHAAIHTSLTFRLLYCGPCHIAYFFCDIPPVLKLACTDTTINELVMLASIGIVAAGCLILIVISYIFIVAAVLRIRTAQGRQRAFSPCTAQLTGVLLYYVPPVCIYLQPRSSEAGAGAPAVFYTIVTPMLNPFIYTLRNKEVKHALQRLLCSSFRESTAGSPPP
In short: as §1

OR10T2 (Homo sapiens) = target: T3, OR10T2 (Homo sapiens) (UniProt Q8NGX3)
T3 sequence (whole entry): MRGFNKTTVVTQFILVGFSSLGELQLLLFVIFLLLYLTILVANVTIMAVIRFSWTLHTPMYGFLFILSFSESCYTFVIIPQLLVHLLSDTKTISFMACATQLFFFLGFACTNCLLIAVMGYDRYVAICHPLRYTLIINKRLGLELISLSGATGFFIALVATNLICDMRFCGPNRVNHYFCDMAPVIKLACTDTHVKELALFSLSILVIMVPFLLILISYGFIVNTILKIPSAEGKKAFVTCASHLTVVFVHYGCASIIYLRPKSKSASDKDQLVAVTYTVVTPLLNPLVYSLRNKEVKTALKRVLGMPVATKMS
In short: as §1

OR10V1 (Homo sapiens) = target: T4, OR10V1 (Homo sapiens) (UniProt Q8NGI7)
T4 sequence (whole entry): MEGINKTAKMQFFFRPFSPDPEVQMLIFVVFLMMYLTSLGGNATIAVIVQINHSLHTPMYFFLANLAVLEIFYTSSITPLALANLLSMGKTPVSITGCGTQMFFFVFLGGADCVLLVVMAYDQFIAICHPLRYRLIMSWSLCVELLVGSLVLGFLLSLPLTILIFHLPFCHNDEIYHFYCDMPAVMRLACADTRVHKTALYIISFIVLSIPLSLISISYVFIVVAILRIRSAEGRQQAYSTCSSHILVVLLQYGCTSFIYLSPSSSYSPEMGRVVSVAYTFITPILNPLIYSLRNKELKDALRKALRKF
In short: as §1

OR10W1 (Homo sapiens) = target: T5, OR10W1 (Homo sapiens) (UniProt Q8NGF6)
T5 sequence (whole entry): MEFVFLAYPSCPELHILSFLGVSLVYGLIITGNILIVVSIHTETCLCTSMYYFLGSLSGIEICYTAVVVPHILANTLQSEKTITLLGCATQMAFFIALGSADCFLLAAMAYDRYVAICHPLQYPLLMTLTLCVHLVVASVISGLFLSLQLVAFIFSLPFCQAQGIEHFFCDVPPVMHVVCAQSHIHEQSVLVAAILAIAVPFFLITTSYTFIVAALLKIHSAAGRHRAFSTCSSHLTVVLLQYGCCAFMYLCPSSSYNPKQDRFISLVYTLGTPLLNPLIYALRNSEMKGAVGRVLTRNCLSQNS
In short: as §1

OR10X1 (Homo sapiens) = target: T6, OR10X1 (Homo sapiens) (UniProt Q8NGY0)
T6 sequence (whole entry): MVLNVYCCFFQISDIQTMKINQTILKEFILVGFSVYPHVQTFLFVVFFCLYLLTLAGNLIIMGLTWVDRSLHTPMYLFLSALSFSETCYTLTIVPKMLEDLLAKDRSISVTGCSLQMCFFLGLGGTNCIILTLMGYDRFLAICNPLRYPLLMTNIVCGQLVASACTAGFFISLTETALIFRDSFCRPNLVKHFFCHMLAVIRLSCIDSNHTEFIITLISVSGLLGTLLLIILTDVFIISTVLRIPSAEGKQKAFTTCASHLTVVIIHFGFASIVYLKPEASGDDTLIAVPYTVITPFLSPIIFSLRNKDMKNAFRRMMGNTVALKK
In short: as §1

OR10Z1 (Homo sapiens) = target: T7, OR10Z1 (Homo sapiens) (UniProt Q8NGY1)
T7 sequence (whole entry): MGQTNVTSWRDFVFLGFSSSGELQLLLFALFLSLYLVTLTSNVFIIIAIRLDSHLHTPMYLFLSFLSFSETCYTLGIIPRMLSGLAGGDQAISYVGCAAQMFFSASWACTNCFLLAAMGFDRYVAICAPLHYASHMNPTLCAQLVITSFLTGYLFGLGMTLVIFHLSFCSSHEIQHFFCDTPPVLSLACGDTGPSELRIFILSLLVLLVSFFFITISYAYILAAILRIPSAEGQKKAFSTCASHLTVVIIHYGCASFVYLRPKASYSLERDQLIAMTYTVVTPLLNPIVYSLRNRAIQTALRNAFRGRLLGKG
In short: as §1

OR11A1 (Homo sapiens) = target: T8, OR11A1 (Homo sapiens) (UniProt Q9GZK7)
T8 sequence (whole entry): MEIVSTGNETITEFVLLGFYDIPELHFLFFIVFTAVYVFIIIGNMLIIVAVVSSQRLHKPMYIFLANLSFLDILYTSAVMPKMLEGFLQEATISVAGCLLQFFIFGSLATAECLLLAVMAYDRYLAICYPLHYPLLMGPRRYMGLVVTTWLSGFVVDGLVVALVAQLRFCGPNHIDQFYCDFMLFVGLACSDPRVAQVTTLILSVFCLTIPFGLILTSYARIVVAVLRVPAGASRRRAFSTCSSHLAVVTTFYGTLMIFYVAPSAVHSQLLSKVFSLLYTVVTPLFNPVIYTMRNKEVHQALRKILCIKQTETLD
In short: as §1

OR11G2 (Homo sapiens) = target: T9, OR11G2 (Homo sapiens) (UniProt Q8NGC1)
T9 sequence (whole entry): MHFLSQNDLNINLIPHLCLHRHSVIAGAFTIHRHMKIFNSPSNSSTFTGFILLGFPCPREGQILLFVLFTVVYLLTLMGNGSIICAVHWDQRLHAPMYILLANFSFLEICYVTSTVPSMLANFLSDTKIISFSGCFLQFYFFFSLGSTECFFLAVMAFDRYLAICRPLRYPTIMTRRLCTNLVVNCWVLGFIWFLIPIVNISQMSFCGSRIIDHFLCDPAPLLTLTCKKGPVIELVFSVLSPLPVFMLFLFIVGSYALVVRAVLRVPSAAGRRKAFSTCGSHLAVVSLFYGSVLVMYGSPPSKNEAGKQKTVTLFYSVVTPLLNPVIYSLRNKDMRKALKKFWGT
In short: as §1

OR11H1 (Homo sapiens) = target: T10, OR11H1 (Homo sapiens) (UniProt Q8NG94)
T10 sequence (whole entry): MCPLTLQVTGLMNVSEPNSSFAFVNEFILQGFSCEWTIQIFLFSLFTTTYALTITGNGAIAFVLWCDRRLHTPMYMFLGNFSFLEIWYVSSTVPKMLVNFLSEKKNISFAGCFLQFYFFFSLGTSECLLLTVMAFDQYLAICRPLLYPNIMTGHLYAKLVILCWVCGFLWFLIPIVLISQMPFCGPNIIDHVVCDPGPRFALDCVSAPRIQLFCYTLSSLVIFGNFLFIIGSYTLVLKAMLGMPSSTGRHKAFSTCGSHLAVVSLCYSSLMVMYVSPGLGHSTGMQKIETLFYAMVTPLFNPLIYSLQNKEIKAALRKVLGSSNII
In short: as §1

OR11H12 (Homo sapiens) = target: T11, OR11H12 (Homo sapiens) (UniProt B2RN74)
T11 sequence (whole entry): T10 sequence (whole entry) with S33T, R68W, Y156C, M240V
In short: as §1

OR11H2 (Homo sapiens) = target: T12, OR11H2 (Homo sapiens) (UniProt Q8NH07)
T12 sequence (whole entry): T10 sequence (whole entry) with Q7H, T49I, M181K, R199L, M240V, S269P
In short: as §1

OR11H4 (Homo sapiens) = target: T13, OR11H4 (Homo sapiens) (UniProt Q8NGC9)
T13 sequence (whole entry): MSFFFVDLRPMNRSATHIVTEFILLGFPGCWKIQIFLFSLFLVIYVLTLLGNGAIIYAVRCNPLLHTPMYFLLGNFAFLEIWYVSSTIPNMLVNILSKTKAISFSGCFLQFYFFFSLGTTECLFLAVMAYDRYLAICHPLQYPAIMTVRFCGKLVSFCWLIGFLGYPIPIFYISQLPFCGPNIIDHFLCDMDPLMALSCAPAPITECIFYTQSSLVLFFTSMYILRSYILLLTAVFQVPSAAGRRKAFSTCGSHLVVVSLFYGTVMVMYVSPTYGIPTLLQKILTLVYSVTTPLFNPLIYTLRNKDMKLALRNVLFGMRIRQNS
In short: as §1

OR11H6 (Homo sapiens) = target: T14, OR11H6 (Homo sapiens) (UniProt Q8NGC7)
T14 sequence (whole entry): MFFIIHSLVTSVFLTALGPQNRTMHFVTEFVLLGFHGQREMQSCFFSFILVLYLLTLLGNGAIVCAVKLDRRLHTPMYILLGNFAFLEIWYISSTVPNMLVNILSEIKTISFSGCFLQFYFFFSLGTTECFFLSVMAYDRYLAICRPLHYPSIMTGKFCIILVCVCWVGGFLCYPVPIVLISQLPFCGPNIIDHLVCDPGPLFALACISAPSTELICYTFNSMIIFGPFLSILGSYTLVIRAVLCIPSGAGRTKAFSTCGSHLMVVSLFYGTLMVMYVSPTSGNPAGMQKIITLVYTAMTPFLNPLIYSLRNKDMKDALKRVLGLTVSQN
In short: as §1

OR11L1 (Homo sapiens) = target: T15, OR11L1 (Homo sapiens) (UniProt Q8NGX0)
T15 sequence (whole entry): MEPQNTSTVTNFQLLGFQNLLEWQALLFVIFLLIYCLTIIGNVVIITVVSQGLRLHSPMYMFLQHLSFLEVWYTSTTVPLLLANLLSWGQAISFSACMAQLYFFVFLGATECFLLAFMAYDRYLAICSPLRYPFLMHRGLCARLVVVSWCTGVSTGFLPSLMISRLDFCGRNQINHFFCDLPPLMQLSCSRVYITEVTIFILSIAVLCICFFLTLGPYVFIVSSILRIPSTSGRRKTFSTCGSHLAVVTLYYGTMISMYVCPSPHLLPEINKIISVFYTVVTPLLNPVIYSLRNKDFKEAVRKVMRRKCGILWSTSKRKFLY
In short: as §1

OR12D2 (Homo sapiens) = target: T16, OR12D2 (Homo sapiens) (UniProt P58182)
T16 sequence (whole entry): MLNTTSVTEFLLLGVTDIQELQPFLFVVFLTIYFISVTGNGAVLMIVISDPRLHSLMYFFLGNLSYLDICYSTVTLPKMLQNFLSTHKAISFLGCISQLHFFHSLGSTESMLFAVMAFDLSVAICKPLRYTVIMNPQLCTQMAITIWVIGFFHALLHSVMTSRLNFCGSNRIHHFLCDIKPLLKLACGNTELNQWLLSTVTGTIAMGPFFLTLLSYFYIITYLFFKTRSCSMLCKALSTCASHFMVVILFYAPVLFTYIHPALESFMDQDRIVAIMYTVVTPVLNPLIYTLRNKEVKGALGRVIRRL
In short: as §1

OR12D3 (Homo sapiens) = target: T17, OR12D3 (Homo sapiens) (UniProt Q9UGF7)
T17 sequence (whole entry): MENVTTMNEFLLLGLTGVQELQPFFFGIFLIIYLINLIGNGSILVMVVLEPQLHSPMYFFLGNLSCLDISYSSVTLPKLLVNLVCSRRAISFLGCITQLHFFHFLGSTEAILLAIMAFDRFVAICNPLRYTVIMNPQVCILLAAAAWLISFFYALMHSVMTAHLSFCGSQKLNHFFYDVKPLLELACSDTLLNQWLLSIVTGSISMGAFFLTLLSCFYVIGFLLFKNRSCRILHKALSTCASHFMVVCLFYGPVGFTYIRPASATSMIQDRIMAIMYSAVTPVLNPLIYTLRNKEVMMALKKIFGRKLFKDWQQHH
In short: as §1

OR13A1 (Homo sapiens) = target: T18, OR13A1 (Homo sapiens) (UniProt Q8NGR1)
T18 sequence (whole entry): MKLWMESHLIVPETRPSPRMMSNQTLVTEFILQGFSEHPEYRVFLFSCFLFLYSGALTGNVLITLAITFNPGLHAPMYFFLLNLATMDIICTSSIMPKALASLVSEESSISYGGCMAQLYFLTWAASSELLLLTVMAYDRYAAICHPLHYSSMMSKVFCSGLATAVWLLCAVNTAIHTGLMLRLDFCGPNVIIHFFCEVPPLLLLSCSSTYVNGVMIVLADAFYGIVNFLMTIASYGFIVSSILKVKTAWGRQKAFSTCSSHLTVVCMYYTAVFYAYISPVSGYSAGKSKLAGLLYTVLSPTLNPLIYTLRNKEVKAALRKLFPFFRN
In short: as §1

Measured: odorant receptor agonist call;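 further: active if original authors judged signal statistically different from baseline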

CCCCCCC=CCCC=O
inactive: all assays above
